# Measurements of several laboratories.
# Compare with care: the assays were run in different laboratories. pIC50: −log10 of the molar value.
SMILES,target or system,test,test system,setting,measurement,result
Cc1sc2c(c1C)C(c1ccc(Cl)cc1)=N[C@@H](CC(=O)OC(C)(C)C)c1nnc(C)n1-2,Jurkat,"cell growth or viability, ATP luminescence",,72 h,pIC50,6.00
COc1c(N2C[C@@H]3CCCN[C@@H]3C2)c(F)cc2c(=O)c(C(=O)O)cn(C3CC3)c12,Mycobacteroides abscessus,microbial growth,ATCC19977,,MIC,1 µM
O=c1ccc2nc3ccc(O)cc3oc-2c1,Pseudomonas aeruginosa,microbial growth,,24 h,MIC,> 32 µg/mL
COc1c(N2CC3CCCNC3C2)c(F)cc2c(=O)c(C(=O)OCc3cnc([N+](=O)[O-])s3)cn(C3CC3)c12 (centres unmarked),Pseudomonas aeruginosa,microbial growth,ATCC27853,,MIC,6 µM
Oc1c(Br)cc(Br)cc1-c1[nH]c(Br)c(Br)c1Br,Pseudomonas aeruginosa,microbial growth,ATCC27853,,MIC,64 µM
N.N.[Cl][Pt][Cl],PLC,"cell growth or viability, MTT",,72 h,pIC50,5.09
O=c1ccc2nc3ccc(OCc4ccc([N+](=O)[O-])o4)cc3oc-2c1,Pseudomonas aeruginosa,microbial growth,,24 h,MIC,> 32 µg/mL
Oc1c(Cl)cc(Cl)cc1-c1[nH]c(Cl)c(Cl)c1Cl,Pseudomonas aeruginosa,microbial growth,ATCC27853,,MIC,64 µM
